# The list is not random: actives were taken first. Their share in the collection is about 4.6%.
# OX1R antag-1 = antagonists of human orexin 1 receptor (OX1R). O43613. OX1R-expressing cells, FRET antagonist read-out. inhibition, % at 6.6 µM. 330,000 compounds, 1.8% hits; in the data active means inhibition mostly above about 38%, no sharp cut-off; inactive means mostly below about 40%;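 further: 0% = agonist challenge alone and 100% = reference antagonist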
# GPR7 antag = blocks human GPR7 receptor signaling; P48145; GPR7-expressing cells, fluorescence antagonist assay; inhibition, % at 4.4 µM; 290,000 compounds, 1.1% hits; AID 1861; in the data active means inhibition above about 16%, passing the limit was not always enough;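 further: cells stimulated with the agonist NPW; 0% = agonist with vehicle and 100% = vehicle without agonist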
# Target sequence (P48145 whole entry, looked up): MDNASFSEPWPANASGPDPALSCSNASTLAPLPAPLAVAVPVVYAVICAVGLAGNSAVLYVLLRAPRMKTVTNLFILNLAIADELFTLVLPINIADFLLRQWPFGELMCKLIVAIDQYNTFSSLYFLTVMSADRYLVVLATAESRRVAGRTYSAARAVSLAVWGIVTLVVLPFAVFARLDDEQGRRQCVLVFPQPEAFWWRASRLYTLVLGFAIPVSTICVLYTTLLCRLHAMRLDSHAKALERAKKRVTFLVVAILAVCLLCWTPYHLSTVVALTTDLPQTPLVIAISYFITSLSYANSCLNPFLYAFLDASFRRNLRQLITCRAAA
# TAAR1 ag = human TAAR1 agonism; CHO RD-HGA16 TAAR1, Fluo-8 calcium fluorescence; vehicle wells 0%, saturating PEA agonist 100%; activation, % at 3 µM; 360,000 compounds, 0.99% hits;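 active means activation above the mean activation of all test compounds in the run plus 3 SD, cut at about 38% in these data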
#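 Assay system: CHO-derived RD-HGA16 cells with stable Gα16 and human TAAR1; timing: 17-24 h seeding, 75 min 37 °C dye, 30 min RT; read-out: % activation from peak over basal fluorescence ratio, DMSO-to-PEA scaled; measured by: kinetic Fluo-8 calcium fluorescence; benchmarks: low control DMSO, high control PEA (EC100); doses: 3 µM single concentration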
# CHO parental Ca = counter-screen for OX1R antagonists: effect in parental CHO cells; 330,000 compounds, 0.63% hits; parental CHO-K1, ATP-induced calcium, Fluo-8 fluorescence; inhibition, % at 5.6 µM;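 active means inhibition above that plate's mean sample inhibition plus 3 SD, cut at about 26% in these data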;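 further: 0% = ATP-challenged DMSO wells and 100% = DMSO wells without ATP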
#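 Material – parental CHO cells · Reagent – ATP stimulus · Compound – single nominal dose of 5.6 µM per compound · Detection – Fluo-8 fluorescence · Read-out basis – percent inhibition of calcium signal · Controls – ATP-challenged DMSO wells low, unchallenged DMSO wells high · Repeats – no replicates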
# TAAR1 antag = antagonists of human TAAR1; Q96RJ0; CHO RD-HGA16 TAAR1, Fluo-8 calcium fluorescence, antagonist; inhibition, % at 3 µM; 360,000 compounds, 1.5% hits; AID 624466;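 active means inhibition above a per-plate cutoff, the mean inhibition of test compounds on that plate plus 3 SD, cut at about 49% in these data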;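 further: 0% = DMSO plus EC80 beta-PEA response and 100% = DMSO alone without agonist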
#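 Assay system: CHO-derived RD-HGA16 cells stably expressing human TAAR1 plus Gα16. Timing: 140 s kinetic read after compound, 140 s after agonist. Technique: kinetic Fluo-8 calcium fluorescence measurement. Measure: % inhibition of agonist calcium response.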
# OX1R antag-2 = blocks the human orexin 1 receptor. AID 434989. inhibition, % at 5 µM. CHO/OX1R cells, Fluo-8 calcium fluorescence, orexin A. 330,000 compounds, 0.43% hits. O43613;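 active means inhibition above its plate's threshold, mean inhibition of all tested compounds on the plate plus 3 SD, cut at about 37% in these data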;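 further: 0% = orexin A challenge wells and 100% = SB-334867-A antagonist wells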
# Numbers without * were called inactive; · = not tested or not shown.
SMILES,OX1R antag-1,GPR7 antag,TAAR1 ag,CHO parental Ca,TAAR1 antag,OX1R antag-2
O=C(CN1C2CCCC1CC(NC(=O)c1ccccc1)C2)Nc1ccccc1C(F)(F)F (stereo not drawn),68*,-5,-2,-12,-10,-10
CCc1noc(C)c1C(=O)NCCN1C(=O)S/C(=C\c2ccc(OC)cc2)C1=O,58*,·,3,23,8,-3
CCCC(=O)Nc1ccc(Cl)c(NC(=O)c2cccnc2Cl)c1,16,6,39*,7,2,1
Cc1ccc(NC(=O)COC(=O)CC2CCCC2)cc1Cl,0,0,·,-6,·,-14
CC(NC(=O)CSc1nnc(CC(=O)Nc2ccc(Cl)c(Cl)c2)n1C)c1ccccc1 (stereo not drawn),4,0,42*,6,44,-5
CCN(Cc1ccccc1)C(=O)c1cc2c(=O)oc3ccc(C)cc3c2s1,19,-13,2,-11,83*,-55
CC(C)CC(N)c1csc(Nc2ccc(C(=O)N(C)Cc3ccccc3)cn2)n1 (stereo not drawn),·,·,13,·,2,·
O=C(N/N=C/c1cc(Br)cc(Cl)c1O)c1ccc2c(c1)OCO2,22,·,8,-5,-4,-18
CC(C)CN(C(=O)c1cc(Cl)nc2ccccc12)c1c(N)n(Cc2ccccc2)c(=O)[nH]c1=O,4,·,1,-9,1,-15
CN(C)c1ccc(Nc2nc(N)c3ccccc3n2)cc1,3,-12,23,-5,2,-13
Nc1ccn(C2CSC(CO)O2)c(=O)n1 (stereo not drawn),·,·,3,·,-9,·
COc1ccc(NC(=O)N(C)C[C@H]2Oc3c(NC(=O)Nc4ccc5c(c4)OCO5)cccc3C(=O)N([C@H](C)CO)C[C@@H]2C)cc1,8,·,22,8,49*,-10
O=C(COC(=O)/C=C/c1ccc(Cl)cc1)Nc1ccc2c(c1)OCCO2,11,-8,42*,5,54*,-15
Cc1ccc(-n2c3nc(=O)n(C)c(=O)c-3cc3ccccc32)cc1,50*,-4,-1,-18,-22,-10
C=CCn1c(=N)c(C(=O)OCC)cc2c(=O)n3cccc(C)c3nc21,110*,-3,·,-9,·,-15
Cc1cc(C(F)F)n2ncc(C(=O)NCc3ccccc3)c2n1,7,-7,-1,-2,2,-2
Cc1ccc(C(=O)C(C)OC(=O)CCS(=O)(=O)c2ccc(C)cc2)cc1 (stereo not drawn),6,·,-4,-25,7,-22
CCOC(=O)C1=C(COC(=O)c2ccccc2OC)NC(=O)NC1C (stereo not drawn),·,·,14,·,49*,·
COc1ccc(CNC(=O)c2sc(=O)n(Cc3cc(Cl)ccc3OC)c2C)cc1,·,·,11,·,25,·
COCCN1CCC(CNCc2c(C(=O)N3CCCCC3)nc3c(C)cccn23)C1 (stereo not drawn),11,-15,3,-19,-17,-6
O=C(C[C@H]1C/C=C\CC[C@H](Cc2ccc(F)cc2)C(=O)O[C@@H](c2ccccc2)CNC1=O)N[C@H](CO)Cc1ccccc1,-17,·,53*,-18,56*,-11
CC1Cc2nc(SCC(=O)OCc3ccccc3)n(C)c(=O)c2S1 (stereo not drawn),16,3,-1,-19,-38,-28
COc1ccccc1C(c1nnnn1CCc1ccccc1)N1CCN(c2ccccc2)CC1 (stereo not drawn),17,23*,5,-6,12,-14
Cc1ccc2nc(N/N=C/c3ccccc3F)nc(-c3ccccc3)c2c1,51*,-4,3,-22,13,-22
CC(C)C[C@H]1C(=O)N2CCC[C@H]2[C@]2(O)O[C@](NC(=O)C3C=C4c5cccc6[nH]c(Br)c(c56)C[C@H]4N(C)C3)(C(C)C)C(=O)N12 (stereo partly drawn),58*,·,3,-18,26,-7
SMILES,OX1R antag-1,GPR7 antag,TAAR1 ag,CHO parental Ca,TAAR1 antag,OX1R antag-2
Cc1cc(C)n2nc(/C(C#N)=C/c3ccccn3)c(C#N)c2n1,28,-6,2,43*,4,-9
COc1cc(/C=C/C(=O)OCC(=O)Nc2nnc(-c3ccccc3)o2)cc(OC)c1OC,72*,·,0,-15,10,-38
CCCCNC(=O)CCn1nc(-c2ccc(C)cc2)c2ccccc2c1=O,30,-1,9,-15,-19,-34
CCN(CC(=O)Nc1ccc2c(c1)OCCO2)C(=O)c1cc(S(=O)(=O)N2CCOCC2)ccc1F,·,·,5,·,-17,·
CCOC(=O)CSc1nc2sc(C)c(C)c2c(=O)[nH]1,23,-13,2,-24,1,-11
COc1ccc(NC(=O)Nc2cccc3c2O[C@H](CN(C)C(=O)Nc2ccc(OC)cc2)[C@@H](C)CN([C@H](C)CO)C3=O)cc1,9,·,17,-6,56*,-12
NC(Cc1cnc[nH]1)c1csc(Nc2ccc(C(F)(F)F)cn2)n1 (stereo not drawn),·,·,3,·,-23,·
Cc1ccc2nc3ccc(N4CCCC4)nn3c(=O)c2c1,78*,-1,5,-2,-14,-16
CCc1c(C)nc(SCC(N)=O)c(C#N)c1C,6,-9,2,-12,-8,-7
C(=N\n1cnnc1)/c1ccc(OCc2ccccc2)cc1,6,0,13,1,27,-7
O=c1c2c([N+](=O)[O-])cc([N+](=O)[O-])cc2nc2ccccn12,73*,-15,-1,-5,-3,3
Cn1c(=O)n(C)c2cc(NC(=O)c3ccccc3[N+](=O)[O-])c(Br)cc21,16,-9,1,-7,-12,-19
CN1C(=O)c2ccc(C(=O)Nc3nccs3)cc2C1=O,73*,9,1,-10,8,-19
CCCCCc1c(-c2cccc(F)c2)ncn1CCc1ccccc1OC,·,·,9,·,26,·
COc1ccc(/C=C2\Sc3ccc(C(=O)N4CCN(Cc5ccccc5)CC4)cc3N(C)C2=O)cc1OC,17,20,4,-1,59*,3
Cc1ccc(-c2nc3c(c(SCC(=O)N4CCOCC4)n2)Cc2c(CO)cnc(C)c2O3)cc1,38*,-10,6,-25,-9,-22
O=C(NNc1c2ccccc2nc2ccccc12)c1cccc(O)c1,26,-6,3,-13,19,-4
COc1cccc(NC(=O)c2ccc(-n3cnnn3)cc2)c1,9,4,-1,16,4,3
C=C1CC(Cn2cc(Br)c(=O)[nH]c2=O)(c2ccc(-c3ccccc3)cc2)OC1=O (stereo not drawn),·,·,5,·,68*,·

# Source: PubChem BioAssay
